Experiments:
Plasmepsin I = Plasmepsin I (Plasmodium falciparum, UniProt P39898); experiment: Binding affinity for Plasmodium falciparum plasmepsin-1.
In short: (§1)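 Fluorogenic protease assay in 100 mM sodium acetate pH 4.5 with 10% glycerol and 0.01% Tween 20. Pro-Plm II at 3 nM had its pro-sequence removed by 40 min preincubation at room temperature. Plm I was matched to similar activity. Pro-cathepsin D at 50 ng/mL was activated 20 min at 37 °C. Inhibitors in DMSO (1% final) were added before 3 μM DABCYL/EDANS peptide substrate. Fluorescence rise was read over 10 min. IC50 came from a competitive-isotherm fit and was converted to Ki using Km.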

Plasmepsin II = Plasmepsin II (Plasmodium falciparum, UniProt P46925); experiment: Binding affinity for Plasmodium falciparum plasmepsin-2.; in short: as §1
Cathepsin D = Cathepsin D (Homo sapiens, UniProt P07339); experiment: In vitro binding affinity for human cathepsin D.; in short: as §1
Plasmodium falciparum [1] = experiment: Effective dose against Plasmodium falciparum in red blood cells; format: functional; conditions: read-out: ED50 (the source's name)
Caco-2 = experiment: Permeability in Caco-2 cells was determined; format: functional, cell-based; conditions: Homo sapiens
Plasmodium falciparum [2] = experiment: Percent inhibition of Plasmodium falciparum in erythrocytes at 5 uM; format: functional
Plasmodium falciparum [3] = experiment: Percent inhibition of Plasmodium falciparum in red blood cells at 5 uM; format: functional
Plasmodium falciparum [4] = experiment: Percent inhibition against Plasmodium falciparum infected red blood cells at 5 uM; format: functional

Sequence of Cathepsin D (P07339 65-162 limits assumed): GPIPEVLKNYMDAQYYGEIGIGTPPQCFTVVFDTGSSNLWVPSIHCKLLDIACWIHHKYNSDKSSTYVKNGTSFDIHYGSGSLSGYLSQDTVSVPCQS
Sequence of Cathepsin D (P07339 169-412 limits assumed): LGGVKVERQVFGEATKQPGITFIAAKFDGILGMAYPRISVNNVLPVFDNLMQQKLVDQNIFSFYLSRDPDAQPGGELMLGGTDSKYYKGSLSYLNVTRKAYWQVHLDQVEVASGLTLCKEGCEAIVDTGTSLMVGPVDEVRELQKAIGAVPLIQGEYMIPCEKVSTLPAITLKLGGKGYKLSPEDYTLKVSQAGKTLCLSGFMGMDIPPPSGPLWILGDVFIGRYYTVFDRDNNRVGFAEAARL
Sequence of Plasmepsin I (P39898 whole entry): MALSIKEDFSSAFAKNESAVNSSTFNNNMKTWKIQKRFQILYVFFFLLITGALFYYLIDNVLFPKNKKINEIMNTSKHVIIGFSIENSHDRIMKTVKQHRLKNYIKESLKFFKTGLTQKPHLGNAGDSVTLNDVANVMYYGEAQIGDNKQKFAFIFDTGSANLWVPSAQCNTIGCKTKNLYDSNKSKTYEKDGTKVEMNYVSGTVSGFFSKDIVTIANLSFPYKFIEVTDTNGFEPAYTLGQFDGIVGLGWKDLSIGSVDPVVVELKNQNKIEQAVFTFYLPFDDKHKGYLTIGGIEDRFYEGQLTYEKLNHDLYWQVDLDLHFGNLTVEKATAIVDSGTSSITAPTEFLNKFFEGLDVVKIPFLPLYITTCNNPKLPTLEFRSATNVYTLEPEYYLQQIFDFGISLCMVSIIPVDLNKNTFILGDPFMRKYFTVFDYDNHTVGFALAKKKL
Sequence of Plasmepsin II (P46925 whole entry): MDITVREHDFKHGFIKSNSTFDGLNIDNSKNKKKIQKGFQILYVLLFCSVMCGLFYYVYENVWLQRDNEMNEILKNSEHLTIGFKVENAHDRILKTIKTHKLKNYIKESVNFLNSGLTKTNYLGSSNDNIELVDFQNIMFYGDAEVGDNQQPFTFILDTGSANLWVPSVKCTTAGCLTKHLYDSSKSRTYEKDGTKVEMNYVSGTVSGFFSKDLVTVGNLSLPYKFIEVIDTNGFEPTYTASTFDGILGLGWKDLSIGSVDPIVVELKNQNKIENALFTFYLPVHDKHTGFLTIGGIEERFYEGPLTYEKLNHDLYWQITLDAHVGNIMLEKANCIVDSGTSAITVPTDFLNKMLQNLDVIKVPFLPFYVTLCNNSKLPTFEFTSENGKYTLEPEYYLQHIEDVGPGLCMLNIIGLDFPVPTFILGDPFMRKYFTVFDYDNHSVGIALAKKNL

Q: Which results are given for `COc1ccccc1-c1ccc(C[C@H](NC[C@H](O)[C@H](Cc2ccccc2)NC(=O)[C@@H](NC(=O)c2ccccn2)C(C)C)C(N)=O)cc1`?
A: Ki (Plasmepsin I): 437 nM; Ki (Plasmepsin II): 379 nM

Q: What does the source list for `CC(C)[C@H](NC(=O)c1ccccn1)C(=O)N[C@@H](Cc1ccccc1)[C@@H](O)CN1C(=O)NC(=O)[C@@H]1Cc1ccc(Br)cc1`?
A: Ki (Cathepsin D): > 2000 nM; Ki (Plasmepsin I): > 2000 nM; Ki (Plasmepsin II): 1900 nM

Q: Which EC50 (Plasmodium falciparum [1]) does the source give for `Cc1ccc(-c2ccc(C[C@H](NC[C@H](O)[C@H](Cc3ccccc3)NC(=O)[C@@H](NC(=O)c3ccccn3)C(C)C)C(N)=O)cc2)cc1` here?
A: 1600 nM

Q: And the Ki (Plasmepsin I)?
A: 115 nM

Q: What about the Ki (Plasmepsin II) of the same compound?
A: 121 nM

Q: Which Ki (Cathepsin D) does the source give for `CC(C)[C@H](NC(=O)c1ccccn1)C(=O)N[C@@H](Cc1ccccc1)[C@@H](O)CN[C@@H](Cc1ccc(-c2ccccc2)cc1)C(N)=O` here?
A: > 2000 nM

Q: What about the Papp (Caco-2) of the same compound?
A: 10.3 ×10⁻⁶ cm/s

Q: What about the Ki (Plasmepsin I) of the same compound?
A: 68 nM

Q: What about the Ki (Plasmepsin II) of the same compound?
A: 117 nM

Q: Which results are given for `CC(C)[C@H](NC(=O)c1ccccn1)C(=O)N[C@@H](Cc1ccccc1)[C@@H](O)CN[C@@H](Cc1ccc(-c2cccc(N)c2)cc1)C(N)=O`?
A: inhibition at 5 µM (Plasmodium falciparum [2]): 77%; Ki (Plasmepsin I): 63 nM; Ki (Plasmepsin II): 150 nM

Q: Which results are given for `CC(C)[C@H](NC(=O)c1ccccn1)C(=O)N[C@@H](Cc1ccccc1)[C@@H](O)CN[C@@H](Cc1cccc(OS(=O)(=O)C(F)(F)F)c1)C(N)=O`?
A: Ki (Cathepsin D): 1700 nM; Ki (Plasmepsin I): 469 nM; Ki (Plasmepsin II): > 2000 nM

Q: How did the Ki (Cathepsin D) turn out when `Cc1ccc(-c2cccc(C[C@H](NC[C@H](O)[C@H](Cc3ccccc3)NC(=O)[C@@H](NC(=O)c3ccccn3)C(C)C)C(N)=O)c2)cc1` was run?
A: 1900 nM

Q: What about the Ki (Plasmepsin I) of the same compound?
A: 1100 nM

Q: What about the Ki (Plasmepsin II) of the same compound?
A: 930 nM

Q: `CC(C)[C@H](NC(=O)c1ccccn1)C(=O)N[C@@H](Cc1ccccc1)[C@@H](O)CN[C@H](C(N)=O)c1ccccc1` was tested. Which Ki (Cathepsin D) did it give?
A: > 2000 nM

Q: And the Ki (Plasmepsin I)?
A: > 2000 nM

Q: And the Ki (Plasmepsin II)?
A: > 2000 nM

Q: What does the source list for `COc1ccccc1-c1cccc(C[C@H](NC[C@H](O)[C@H](Cc2ccccc2)NC(=O)[C@@H](NC(=O)c2ccccn2)C(C)C)C(N)=O)c1`?
A: Ki (Cathepsin D): > 2000 nM; Ki (Plasmepsin I): 1300 nM; Ki (Plasmepsin II): 1430 nM

Q: With `CCCCNC(=O)C[C@H](O)[C@H](CC(C)C)NC(=O)[C@@H](NC(=O)Cc1ccc2ccccc2c1)C(C)CC` (stereo partly drawn) as the compound, how does the Ki (Cathepsin D) read?
A: 320 nM

Q: And the Ki (Plasmepsin II)?
A: 50 nM

Q: Which Ki (Cathepsin D) does the source give for `CC(C)[C@H](NC(=O)c1ccccn1)C(=O)N[C@@H](Cc1ccccc1)[C@@H](O)CN[C@@H](Cc1cccc(-c2ccccc2)c1)C(N)=O` here?
A: 1600 nM

Q: What about the Ki (Plasmepsin I) of the same compound?
A: 1000 nM

Q: And the Ki (Plasmepsin II)?
A: 579 nM

Q: Which Ki (Plasmepsin II) does the source give for `CC(C)C[C@H](NC(=O)[C@H](C)NC(=O)C[C@H](O)[C@H](Cc1ccccc1)NC(=O)[C@@H](NC(=O)c1ccccn1)C(C)C)C(N)=O` here?
A: 0.56 nM

Q: Which Ki (Cathepsin D) does the source give for `CC(C)C[C@H](NC[C@H](O)[C@H](Cc1ccccc1)NC(=O)[C@@H](NC(=O)c1ccccn1)C(C)C)C(N)=O` here?
A: > 2800 nM

Q: Which Ki (Cathepsin D) does the source give for `CC(C)[C@H](NC(=O)c1ccccn1)C(=O)N[C@@H](Cc1ccccc1)[C@@H](O)CN[C@@H](Cc1ccccc1)C(N)=O` here?
A: > 2800 nM

Q: For `CC(C)[C@H](NC(=O)c1ccccn1)C(=O)N[C@@H](Cc1ccccc1)[C@@H](O)CN[C@@H](C)C(N)=O`, which Ki (Cathepsin D) is on record?
A: > 2000 nM

Q: What about the Ki (Plasmepsin I) of the same compound?
A: > 2000 nM

Q: And the Ki (Plasmepsin II)?
A: > 2000 nM

Q: Which results are given for `CC(C)[C@H](NC(=O)c1ccccn1)C(=O)N[C@@H](Cc1ccccc1)[C@@H](O)CN[C@@H](Cc1cccc(-c2cccc(N)c2)c1)C(N)=O`?
A: inhibition at 5 µM (Plasmodium falciparum [3]): 69%; Ki (Cathepsin D): > 2000 nM; Ki (Plasmepsin I): 530 nM; Ki (Plasmepsin II): 129 nM

Q: Which Ki (Cathepsin D) does the source give for `CC(C)[C@H](NC(=O)c1ccccn1)C(=O)N[C@@H](Cc1ccccc1)[C@@H](O)CN[C@H](Cc1ccccc1)C(N)=O` here?
A: > 2000 nM

Q: Which Ki (Cathepsin D) does the source give for `CC(C)[C@H](NC(=O)c1ccccn1)C(=O)N[C@@H](Cc1ccccc1)[C@@H](O)CN[C@@H](Cc1ccc(Br)cc1)C(N)=O` here?
A: > 2000 nM

Q: What about the Ki (Plasmepsin I) of the same compound?
A: 98 nM

Q: And the inhibition at 5 µM (Plasmodium falciparum [4])?
A: 35%

Q: What about the Ki (Plasmepsin II) of the same compound?
A: 540 nM

Q: With `CC(C)C[C@H](NC[C@H](O)[C@H](Cc1ccccc1)NC(=O)c1ccccn1)C(N)=O` as the compound, how does the Ki (Cathepsin D) read?
A: > 2000 nM

Q: What about the Ki (Plasmepsin I) of the same compound?
A: > 2000 nM

Q: What about the Ki (Plasmepsin II) of the same compound?
A: > 2000 nM

Q: How did the Ki (Cathepsin D) turn out when `CC(C)[C@H](NC(=O)c1ccccn1)C(=O)N[C@@H](Cc1ccccc1)[C@@H](O)CN1C(=O)NC(=O)[C@@H]1Cc1ccc(-c2ccccc2)cc1` was run?
A: > 2000 nM

Q: And the Ki (Plasmepsin I)?
A: 2050 nM

Q: And the Ki (Plasmepsin II)?
A: 928 nM

From ChEMBL document CHEMBL1136810, “Design and synthesis of plasmepsin I and plasmepsin II inhibitors with activity in Plasmodium falciparum-infected cultured human erythrocytes” (J Med Chem, 2003)
